# Rpn11 block = inhibitors of human proteasome Rpn11 | O00487 | human 26S proteasome, Ub4-pepOG fluorescence polarization; 20S core pre-blocked with epoxomicin | inhibition, % at 20 µM | 360,000 compounds, 0.59% hits;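 active = inhibition at 20 µM, scaled to each plate's controls, above about 33%, limit read from the data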
# Target sequence (O00487 whole entry, looked up): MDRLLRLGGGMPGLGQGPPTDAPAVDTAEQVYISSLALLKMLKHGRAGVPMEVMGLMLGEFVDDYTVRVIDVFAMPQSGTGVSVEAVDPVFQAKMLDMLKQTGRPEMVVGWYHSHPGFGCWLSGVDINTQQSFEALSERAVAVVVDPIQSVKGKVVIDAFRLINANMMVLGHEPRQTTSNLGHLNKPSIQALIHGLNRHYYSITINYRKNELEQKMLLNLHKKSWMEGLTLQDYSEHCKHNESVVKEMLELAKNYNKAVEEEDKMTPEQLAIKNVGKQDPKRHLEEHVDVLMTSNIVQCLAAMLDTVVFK
# IDE act = IDE (human) activation, cell-based; HEK cells, FAbeta-B cleavage, fluorescence polarization; 0% vehicle, 100% cell-free pure enzyme wells; 340,000 compounds, 0.073% hits; AID 493087; P14735; activation, % at 5.96 µM;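 active = activation above the mean of all tested compounds plus 3 SD, set per screening campaign, cut at about 17% in these data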
# TPT1 inh = C. albicans TPT1 enzyme inhibition. recombinant caTPT1, FP RNA substrate dephosphorylation. inhibition, % at 5 µM. 300,000 compounds, 0.81% hits. AID 1962;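 active = inhibition above the mean of all tested compounds plus 3 SD, set per screening campaign, cut at about 24% in these data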;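 also: plate controls were DMSO alone for no effect and ferristatin control at 100 nM for full effect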
# CSN deneddyl inh = inhibitors of human CSN-mediated cullin deneddylation. Q92905. Purified CSN, SCF-Nedd8-OG deneddylation, fluorescence polarization. inhibition, % at 12.5 µM. 360,000 compounds, 0.38% hits. AID 651999;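 active = pattern-corrected inhibition above about 35%, with an unprinted fluorescence ratio check between 0.5 and 1.5, limit read from the data, passing the limit was not always enough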;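 also: 0% = enzyme with substrate and 100% = substrate without enzyme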
# Target sequence (Q92905 whole entry, looked up, one chain of several): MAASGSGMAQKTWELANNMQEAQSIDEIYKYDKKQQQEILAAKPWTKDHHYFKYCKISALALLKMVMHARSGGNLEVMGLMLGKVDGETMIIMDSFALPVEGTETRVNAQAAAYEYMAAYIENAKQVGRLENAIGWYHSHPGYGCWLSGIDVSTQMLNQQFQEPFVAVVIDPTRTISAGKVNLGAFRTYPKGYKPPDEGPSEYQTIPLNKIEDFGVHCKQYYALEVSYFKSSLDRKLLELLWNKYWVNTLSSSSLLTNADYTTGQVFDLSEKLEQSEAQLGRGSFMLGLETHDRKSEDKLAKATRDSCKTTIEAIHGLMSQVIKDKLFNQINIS
#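 Assay system: purified human Csn5 enzyme expressed in HEK293T cells; measure: % inhibition; also added: SCFSkp2-Nedd8OG substrate at 10 nM final; technique: fluorescence polarization; times: reaction 90 min, room temperature; medium: Tris buffer pH 7.5, NaCl, DTT, Tween-20, trehalose, ovalbumin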
# HNF4A DNA FP = change in binding of human HNF4 alpha to DNA | P41235 | activity change, % at 10 µM | HNF4a-FITC DNA binding, fluorescence polarization, 1 h | 360,000 compounds, 0.3% hits; in the data active = activity change above about 30%, passing the limit was not always enough
# IDE inh = cellular human IDE inhibition; inhibition, % at 5.59 µM; 320,000 compounds, 0.41% hits; P14735; AID 434962; HEK cells, FAbetaB cleavage, fluorescence polarization;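 active = percent inhibition above the average of all tested compounds plus 3 SD, set per screening campaign, cut at about 16% in these data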;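 also: IDE supplied by intact live HEK cells; FP after avidin binding of uncleaved biotin substrate so inhibition keeps polarization high; 0% = DMSO wells and 100% = 60 µM reference IDE inhibitor Ii1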
# TPT1 inh confirm = TPT1 (C. albicans) inhibition, confirmation | shares compounds with TPT1 inh | recombinant caTPT1, fluorescence polarization, RNase T1 coupled | inhibition, % at 5 µM | 2,400 compounds, 74% hits | AID 2149;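 active = inhibition above the primary screen limit, the mean inhibition of all tested compounds plus 3 SD, cut at about 25% in these data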
# RNase T1 counter = RNase T1 inhibition in TPT1 counter-screen | shares compounds with TPT1 inh | RNase T1 cleavage, fluorescence polarization, 1536-well | inhibition, % at 5 µM | 2,400 compounds, 83% hits | AID 2153;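 active = inhibition above the solvent-only control well mean plus 3 SD, limit set per screening run, cut at about 23% in these data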;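 also: plate controls were DMSO wells with enzyme for no effect and wells without RNase T1 for full effect; inhibitors block cleavage so intact labeled substrate keeps polarization high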
# The depositor's hits bear a star; / = no result shown. A selection: hits, their analogues and other compounds. The true share with any hit is near 1.7%.
SMILES,Rpn11 block,IDE act,TPT1 inh,CSN deneddyl inh,HNF4A DNA FP,IDE inh,TPT1 inh confirm,RNase T1 counter
CCOc1ccc2[nH]c3c(NCC(C)C)ncnc3c2c1,-8,-4,2,-3,5,3,/,/
N=c1oc2cc(O)ccc2cc1C(=O)Nc1ccc(Cl)cc1,12,-3,50*,5,34,-12,70*,80*
COc1ccc(C(=O)/C=C/c2cn(CN3CCN(C)CC3)c3ccccc23)cc1,19,-9,15,7,9,10,/,/
Cc1cn(CC(=O)N2CCN(c3ccccn3)CC2)c(=O)[nH]c1=O,2,1,/,-4,1,/,/,/
CCCOC(=O)c1cc(NC(=O)/C=C/c2ccccc2)ccc1O,5,/,-2,-4,-2,4,/,/
COc1ccc(N=C2O/C(=C/c3sc(=S)n(CC4CCCO4)c3O)N=C2C#N)cc1 (stereo not given),/,/,45*,11,31,1,52*,61*
Cc1ccc(C(=O)CSc2nn3c(=O)c(C(C)(C)C)nnc3s2)cc1,6,-3,32*,5,-4,1,3,6
O=C(NCCc1ccccc1)c1cc(S(=O)(=O)N2CCOCC2)ccc1F,5,7,4,3,1,-8,/,/
Cc1ccc(-c2nc(CN3CCCCC3c3cccc(F)c3)c(C)o2)o1 (stereo not given),28,5,33*,9,19,4,23,30*
CN(C(=O)C1CCCCC1)C1(C)CCS(=O)(=O)C1 (stereo not given),0,6,-5,0,2,-2,/,/
COc1cccc(/C=C/C(=O)NCc2ccc(S(N)(=O)=O)cc2)c1,0,1,-7,-1,-1,-2,/,/
COc1ccc(C(=O)NC(=S)Nc2cccc3ncccc23)cc1[N+](=O)[O-],11,-7,-3,4,-2,0,/,/
Cc1ccc2c(c1)S/C(=C\c1cccc[n+]1C)N2CCO,4,0,-1,0,6,5,/,/
Cc1ccc(OCCC(=O)OCC(=O)c2c(N)n(C)c(=O)n(C)c2=O)cc1,3,-1,3,7,-3,1,/,/
CCOC(=O)/C=c1/s/c(=C\c2c(OC)ccc3ccccc23)c(=O)n1CC(=O)NCC1CCCO1 (stereo not given),/,-8,/,10,15,/,/,/
CN(C)c1ccc(/C=C2\N=C(C(C)(C)C)OC2=O)cc1,/,-6,117*,20,11,2,129*,140*
CC(C(=O)NCCc1ccc(F)cc1)N1CCN(Cc2ccccc2)CC1 (stereo not given),-2,5,-1,2,1,4,/,/
C[C@H]1CN([C@@H](C)CO)C(=O)CCCn2cc(nn2)CO[C@@H]1CN(C)C(=O)Nc1ccc(N2CCCCC2)cc1,7,/,/,2,4,/,/,/
COc1ccccc1OCCC(=O)OCC(=O)c1c(N)n(C)c(=O)n(C)c1=O,-6,4,113*,-1,1,4,12,19
COc1cccc(NC(=O)C2(S(=O)(=O)c3ccc(Cl)cc3)CC2)c1,-1,4,-4,-2,-2,-1,/,/
COc1ccc(N=Cc2cc3c(cc2O)OC(N)=C(C#N)C3c2ccccc2)cc1 (stereo not given),/,-6,55*,1,66*,12,78*,88*
COC(=O)c1cccc(Cn2c(Cl)c(/C=N/Nc3ccccc3C)sc2=O)c1,34,3,29*,0,14,3,35*,42*
O=C(O)c1ccccc1C=NNc1ccc([N+](=O)[O-])cn1,2,5,/,2,1,/,/,/
CCN1CCS/C1=C/C=C/C1=[N+](CC)CCS1,15,9,25*,-15,15,-4,25*,33*
Cc1cc(C)n2nc(-c3ccsc3-n3c(C)ccc3C)cc2n1,/,3,45*,25,32,6,53*,64*
SMILES,Rpn11 block,IDE act,TPT1 inh,CSN deneddyl inh,HNF4A DNA FP,IDE inh,TPT1 inh confirm,RNase T1 counter
Clc1ccc(OCCn2ccnc2)cc1Cl,6,1,60*,3,0,-2,6,8
COc1ccc(C(=O)N/N=C/c2cc(Br)ccc2O)cc1OC,7,-2,1,21,1,1,/,/
Cc1cc(C2C(C#N)=C(N)SC(N)=C2C#N)c(C)s1,/,-17,101*,106,85,12,46*,59*
CC1CCCCN1CCNC(=O)c1ccc2c(=O)n(Cc3ccc(Cl)cc3)c(=S)[nH]c2c1 (stereo not given),17,3,3,3,10,3,/,/
COc1ccc(N(CC(=O)N/N=C/c2ccc(-c3ccc([N+](=O)[O-])cc3)o2)S(=O)(=O)c2ccc(C)cc2)cc1,/,3,5,28,35,-5,/,/
COc1ccc(C2=NO[C@@](CC(=O)O)(C(=O)Nc3ccc4c(c3)OCCO4)C2)cc1,0,1,1,-3,2,1,/,/
Cc1cccc(N2CCN(C(=O)c3ccc4c(c3)NC(=O)C(CSCc3cccc(F)c3)N4)CC2)c1C (stereo not given),/,/,134*,/,/,2,131*,125*
CN(C)c1ccc(/C=C(\C#N)c2ccccn2)cc1,/,-11,86*,12,31,8,83*,92*
Cc1ccc(CNC(=O)/C(C#N)=C\c2ccc(N(C)C)cc2)cc1,/,/,58*,/,/,9,64*,80*
CCOc1cccc(/C=N/NS(=O)(=O)c2ccc(C)c([N+](=O)[O-])c2)c1O,2,1,94*,0,-7,4,1,6
COC(=O)Cn1c(=O)c2c(n(Cc3ccccc3)c1=O)N/C(=C/c1ccc(Br)cc1)C2=O,/,7,43*,13,14,2,32*,47*
CCCN1CCN(C(=O)C2CCN(c3nnc(C)c4c(C)n(-c5ccc(C)cc5)nc34)CC2)CC1,/,3,28*,27,34,5,36*,48*
CSc1nc(-c2ccc(Cl)cc2)c(C#N)c(=O)n1C,-2,2,3,-8,-2,-5,/,/
O=C(O)/C=C/c1cn(-c2ccccc2)nc1-c1ccc(-c2ccc([N+](=O)[O-])cc2)o1,/,3,69*,12,-16,-1,84*,91*
Oc1ccc(Nc2nc3ccccc3nc2Nc2ccc(O)cc2)cc1,53*,-8,52*,29,44*,0,49*,67*
Cc1cc(C)c(S(=O)(=O)N2CCCCC2)c(C)c1N(C)S(=O)(=O)c1ccc(Cl)cc1,-6,6,-4,2,4,8,/,/
Cc1ccc2c(c1)sc(C)[n+]2CCCS(=O)(=O)[O-],-1,2,-1,5,2,12,/,/
COc1ccc(/C=C/C(=O)Nc2cc(C(F)(F)F)ccc2Cl)cc1OC,-4,-9,-2,3,-3,9,/,/
CN1C(=O)C(N=Nc2ccccc2C(=O)O)N(C)C1=S (stereo not given),21,-42,41*,8,14,21*,41*,61*

# Source: PubChem BioAssay
